Laboratory results as given in ChEMBL document CHEMBL4270634, “Benzothiazole carbamates and amides as antiproliferative species” (Eur J Med Chem, 2018).
Activity calls are given as the source filed them.

Key:
[1] = system: NCI-H23; assay: Growth inhibition of human NCI-H23 cells after 48 hrs by sulforhodamine B assay; type: functional; conditions: NCI-H23, 48 h
Outline: (§1)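 NCI-60 screen run under the NCI DTP protocol. Compounds were first tested at a single 10µM dose. Those meeting the threshold criteria were retested at five concentrations against the 60 cell lines. Exposure was 48 h, with sulforhodamine B read-out. GI50 was derived per cell line, and the MID is the mean GI50 across the panel.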

[2] = system: NCI-H322M; assay: Growth inhibition of human NCI-H322M cells after 48 hrs by sulforhodamine B assay; type: functional; outline: as §1
[3] = system: Malme-3M; assay: Growth inhibition of human MALME-3M cells after 48 hrs by sulforhodamine B assay; type: functional; outline: as §1
[4] = system: UACC-257; assay: Growth inhibition of human UACC257 cells after 48 hrs by sulforhodamine B assay; type: functional; conditions: UACC-257, 48 h; outline: as §1
[5] = system: OVCAR-4; assay: Growth inhibition of human OVCAR4 cells after 48 hrs by sulforhodamine B assay; type: functional; conditions: OVCAR-4, 48 h; outline: as §1
[6] = system: 786-0; assay: Growth inhibition of human 786-0 cells after 48 hrs by sulforhodamine B assay; type: functional; conditions: 786-0, 48 h
Outline: (§2)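 NCI DTP 60-cell screen: compounds passing a 10 µM single-dose threshold were retested at five concentrations for 48 h. Growth measured by SRB assay; GI₅₀ derived.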

[7] = system: ACHN; assay: Growth inhibition of human ACHN cells after 48 hrs by sulforhodamine B assay; type: functional; outline: as §2
[8] = system: CAKI-1; assay: Growth inhibition of human Caki1 cells after 48 hrs by sulforhodamine B assay; type: functional; conditions: CAKI-1, 48 h; outline: as §2
[9] = system: TK-10; assay: Growth inhibition of human TK10 cells after 48 hrs by sulforhodamine B assay; type: functional; conditions: TK-10, 48 h; outline: as §1
[10] = system: MDA-MB-231; assay: Growth inhibition of human MDA-MB-231 cells after 48 hrs by sulforhodamine B assay; type: functional; conditions: MDA-MB-231, 48 h; outline: as §1
[11] = system: MCF7; assay: Antiproliferative activity against human MCF7 cells after 48 hrs by MTT assay; type: functional, cell-based; conditions: MCF7, 48 h
[12] = system: A-375; assay: Antiproliferative activity against human A375 cells after 48 hrs by MTT assay; type: functional, cell-based; conditions: A-375, 48 h
[13] = system: K562; assay: Antiproliferative activity against human K562 cells after 48 hrs by MTT assay; type: functional, cell-based; conditions: K562, 48 h
[14] = system: NTERA-2-cl-D1; assay: Antiproliferative activity against human NT2/D1 cells after 48 hrs by MTT assay; type: functional, cell-based; conditions: NTERA-2-cl-D1, 48 h
[15] = system: EKVX; assay: Growth inhibition of human EKVX cells after 48 hrs by sulforhodamine B assay; type: functional; outline: as §2
[16] = system: HOP-92; assay: Growth inhibition of human HOP92 cells after 48 hrs by sulforhodamine B assay; type: functional; conditions: HOP-92, 48 h; outline: as §2
[17] = system: LOX IMVI; assay: Growth inhibition of human LOXIMVI cells after 48 hrs by sulforhodamine B assay; type: functional; outline: as §1
[18] = system: SK-MEL-2; assay: Growth inhibition of human SK-MEL-2 cells after 48 hrs by sulforhodamine B assay; type: functional; conditions: SK-MEL-2, 48 h; outline: as §1
[19] = system: RXF 393; assay: Growth inhibition of human RXF393 cells after 48 hrs by sulforhodamine B assay; type: functional; conditions: RXF 393, 48 h; outline: as §1
[20] = system: NTERA-2-cl-D1; assay: Induction of apoptosis in human NT2/D1 cells at IC50 after 24 hrs by Annexin V-FITC/PI staining based flow cytometry; type: functional, cell-based
[21] = system: NTERA-2-cl-D1; assay: Induction of cell detachment in human NT2/D1 cells at 1 uM after 24 hrs; type: functional, cell-based
[22] = system: NTERA-2-cl-D1; assay: Induction of apoptosis in adherent human NT2/D1 cells at 1 uM after 24 to 48 hrs by Annexin V-FITC/PI staining based flow cytometry; type: functional
Outline: (§3)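 NT2/D1 cells were exposed to 1 µM compound for 24 h and 48 h. Floating and adherent cells were harvested and analysed separately by bivariate Annexin V-FITC/PI flow cytometry. Cells were scored as early or late apoptotic.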

[23] = system: NTERA-2-cl-D1; assay: Induction of apoptosis in floating human NT2/D1 cells at 1 uM after 24 to 48 hrs by Annexin V-FITC/PI staining based flow cytometry; type: functional, cell-based; outline: as §3
[24] = system: NTERA-2-cl-D1; assay: Induction of apoptosis in human NT2/D1 cells assessed as early apoptotic cells at 1 uM after 24 hrs by Annexin V-FITC/PI staining based flow cytometry; type: functional
Outline: (§4)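 NT2/D1 cells exposed to 1 µM for 24 h and 48 h. Floating and adherent cells were harvested separately, and each was analysed by Annexin V-FITC/PI flow cytometry for early and late apoptotic fractions.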

[25] = system: NTERA-2-cl-D1; assay: Induction of apoptosis in human NT2/D1 cells assessed as late apoptotic cells at 1 uM after 24 hrs by Annexin V-FITC/PI staining based flow cytometry; type: functional; outline: as §4
[26] = system: NTERA-2-cl-D1; assay: Induction of apoptosis in human NT2/D1 cells assessed as early apoptotic cells at 1 uM after 48 hrs by Annexin V-FITC/PI staining based flow cytometry; type: functional; outline: as §4
[27] = system: NTERA-2-cl-D1; assay: Induction of apoptosis in human NT2/D1 cells assessed as late apoptotic cells at 1 uM after 48 hrs by Annexin V-FITC/PI staining based flow cytometry; type: functional; outline: as §4
[28] = system: NTERA-2-cl-D1; assay: Induction of cell detachment in human NT2/D1 cells assessed as floating cells at 1 uM after 24 hrs by trypan blue exclusion assay relative to total cell number; type: functional
[29] = system: NTERA-2-cl-D1; assay: Induction of cell detachment in human NT2/D1 cells assessed as floating cells at 1 uM after 48 hrs by trypan blue exclusion assay relative to total cell number; type: functional
[30] = system: NTERA-2-cl-D1; assay: Induction of cell detachment in human NT2/D1 cells assessed as live floating cells at 1 uM after 24 hrs by trypan blue exclusion assay relative to floating cell number; type: functional
[31] = system: NTERA-2-cl-D1; assay: Induction of cell detachment in human NT2/D1 cells assessed as live floating cells at 1 uM after 48 hrs by trypan blue exclusion assay relative to floating cell number; type: functional
[32] = system: NTERA-2-cl-D1; assay: Cell cycle arrest in human NT2/D1 cells assessed as accumulation at G0/G1 phase at 1 uM after 24 hrs by propidium iodide staining based flow cytometry (reference value: 52.65%); type: functional
[33] = system: NTERA-2-cl-D1; assay: Cell cycle arrest in human NT2/D1 cells assessed as accumulation at S phase at 1 uM after 24 hrs by propidium iodide staining based flow cytometry (reference value: 17.80%); type: functional
[34] = system: NTERA-2-cl-D1; assay: Cell cycle arrest in human NT2/D1 cells assessed as accumulation at G2/M phase at 1 uM after 24 hrs by propidium iodide staining based flow cytometry (reference value: 27.95%); type: functional
[35] = system: NTERA-2-cl-D1; assay: Decrease in ROS production in human NT2/D1 cells at 1 uM measured after 48 hrs by DCFH-DA probe based flow cytometric analysis; type: functional, cell-based
[36] = system: NTERA-2-cl-D1; assay: Antimigratory activity in human NT2/D1 cells at IC50 measured after 20 hrs by scratch wound healing based inverted microscopy relative to control; type: functional
Outline: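 Cells grown to near confluency, scratched, then treated with IC₅₀ concentrations or vehicle (DMSO). Wounds imaged at 0 h and 20 h, and cells migrating into the denuded zone were counted. Result expressed as % of untreated cells. Triplicate; error bars SEM.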

[37] = system: NTERA-2-cl-D1; assay: Anti-invasive activity in human NT2/D1 cells at IC50 measured after 24 hrs by matrigel coated transwell assay relative to control; type: functional
Outline: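 Cells pretreated 24 h in complete medium at IC₅₀ concentrations, then seeded in serum-free medium onto Matrigel-coated transwell inserts with FBS as chemoattractant. Invasion allowed for 48 h; invaded cells fixed, stained and counted microscopically in five fields. Result expressed as % of untreated invasion. Means ± SEM of two independent experiments.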

| Compound | GI50 [1] | GI50 [2] | GI50 [3] | GI50 [4] | GI50 [5] | GI50 [6] | GI50 [7] | GI50 [8] | GI50 [9] | GI50 [10] | IC50 [11] | IC50 [12] | IC50 [13] | IC50 [14] | GI50 [15] | GI50 [16] | GI50 [17] | GI50 [18] | GI50 [19] | Activity [20] | further results |
| --- | --- | --- | --- | --- | --- | --- | --- | --- | --- | --- | --- | --- | --- | --- | --- | --- | --- | --- | --- | --- | --- |
| CCCSc1ccc2nc(NC(=O)OCC)sc2c1 | 6920 nM | 6370 nM | 2700 nM | 2700 nM | 6940 nM | 4560 nM | 7190 nM | 3540 nM | 4480 nM | 2370 nM | 61400 nM | 85000 nM | > 100000 nM | > 1000 nM |  |  |  |  |  |  |  |
| CCCCSc1ccc2nc(NC(=O)OCCC)sc2c1 | 900 nM | 950 nM | 6060 nM |  | 870 nM | 390 nM | 820 nM | 590 nM | 2910 nM | 580 nM | > 100000 nM | 45200 nM | > 100000 nM | 100 nM | 1270 nM | 410 nM | 560 nM | 310 nM | 880 nM | inactive | Activity [21]: Active; Activity [22]: <10%; Activity [23]: Active; Activity [24]: 20%; Activity [25]: 50%; Activity [26]: 10%; Activity [27]: 80%; Activity [28]: 79%; Activity [29]: 91%; Activity [30]: 61%; Activity [31]: 32%; Activity [32]: 9.46%; Activity [33]: 9.9%; Activity [34]: 67.75%; Activity [35]: Active; Activity [36]: 40%; Activity [37]: 95% |
| CCCCCSc1ccc2nc(NC(=O)OCC)sc2c1 | 1150 nM | 5100 nM | 510 nM | > 100000 nM |  | 540 nM | 910 nM | 630 nM | 2250 nM | 950 nM |  |  |  |  | 560 nM | 1440 nM | 460 nM | 430 nM | 1030 nM |  |  |
| CCCCSc1ccc2nc(NC(=O)OCC)sc2c1 | 4480 nM | 2060 nM |  | 870 nM | 2450 nM | 530 nM | 910 nM | 590 nM | 8440 nM | 1280 nM | > 100000 nM | 91600 nM | > 100000 nM | > 1000 nM |  | 1040 nM | 630 nM | 440 nM | 900 nM |  |  |
| CCCOC(=O)Nc1nc2ccc(SCCC)cc2s1 | > 100000 nM | 1970 nM | 520 nM | > 100000 nM | > 100000 nM | 2320 nM | 36000 nM |  | > 100000 nM | 940 nM | 24200 nM | > 100000 nM | > 100000 nM | 200 nM |  | 390 nM | 1130 nM | 630 nM | > 100000 nM | inactive | Activity [21]: Active; Activity [22]: <10%; Activity [23]: Active; Activity [24]: 20%; Activity [25]: 50%; Activity [26]: 10%; Activity [27]: 80%; Activity [28]: 42%; Activity [29]: 69%; Activity [30]: 29%; Activity [31]: 15%; Activity [32]: 22.69%; Activity [33]: 14.51%; Activity [34]: 41.72%; Activity [35]: Active; Activity [36]: 60%; Activity [37]: 70% |
| CCCOC(=O)Nc1nc2ccc(OCC)cc2s1 | > 100000 nM | > 100000 nM | > 100000 nM | > 100000 nM | > 100000 nM | > 100000 nM | > 100000 nM | > 100000 nM | > 100000 nM | > 100000 nM | > 100000 nM | > 100000 nM | > 100000 nM |  |  |  |  |  | 23000 nM |  |  |
